Calls of active or inactive are those of the source.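 The calls were made as follows, unless noted: active = GFP response above 150% of the DMSO level; inconclusive = fewer than 70 events counted for a yeast strain; inactive = the rest.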

Assay [1] in a line: RPL19A-GFP modulators, yeast TOR pathway, confirmation, cell-based, S. cerevisiae, flow cytometry, cherry picks, mother/daughter gates (AID 2270;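 active = GFP response below 50% of the DMSO control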). The note with it: S. cerevisiae RPL19A-GFP strain, 3 h, at 10 µM, stronger effect = lower value, 100 = same GFP as DMSO wells. Background: A flow cytometer gives signals particle by particle.
Assay [2] is described as follows: LAP4-GFP expression modulators in yeast, confirmation, cell-based, cherry picks, flow cytometry, mother/daughter gates (AID 2271;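 active = GFP response above 150% of the DMSO control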;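 also: ratio of sample to DMSO plate mean so 100% equals DMSO level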). The note with it: S. cerevisiae LAP4-GFP strain, 3 h, at 10 µM, stronger effect = higher value, 100 means same as DMSO control. The method in brief:
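System: Alexa 633-stained baker's yeast GFP-fusion strain / Medium: synthetic complete (SC) yeast growth medium / Doses: compound at 10 µM, single point / Times: 3 h treatment at 30 °C with rotation / Detection: HT flow cytometry, GFP fluorescence channel / Benchmarks: DMSO-only negative wells, rapamycin 400 ng/mL positive wells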

The nature of assay [3]: modulators of MEP2-GFP levels in yeast, confirmation, S. cerevisiae, flow cytometry GFP, cherry picks (AID 2272;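 active = GFP response above 150% of the DMSO control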;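 also: ratio of well signal to plate DMSO mean so 100% equals DMSO level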). The note with it: S. cerevisiae MEP2-GFP strain, 3 h, at 10 µM, stronger effect = higher value.
Assay [4] can be described thus: AGP1-GFP expression modulators, hit retest, confirmation, cell-based, flow cytometry, S. cerevisiae, cherry picks (AID 2273).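 Also: median GFP channel fluorescence over the whole cell population gate.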 As to conditions: S. cerevisiae AGP1-GFP strain, 3 h, at 10 µM.
Assay [5] is described as follows: modulators of CIT2-GFP expression in yeast, confirmation, S. cerevisiae, GFP fusion, cherry picks, mother/daughter gates (AID 2274). As to conditions: S. cerevisiae CIT2-GFP strain, flow cytometry, 3 h, at 10 µM, stronger effect = higher value.
[6] abbreviates: measured here: daughter cell gate.
Setting [7] is: measured here: mother cell gate.
Setting [8] is: measured here: daughter cell gate response.
Setting [9] is: measured here: mother cell gate response.

With `Cn1cc([N+](=O)[O-])c(C(=O)Nc2nc(-c3ccc(Cl)cc3)cs2)n1`, the GFP response vs DMSO is 97.8% (inactive) in assay [1], 97% in assay [1] (setting [6]), 96.5% in assay [1] (setting [7]) and 106% (inactive) in assay [3]. In addition, the GFP response relative to DMSO was 102% (inactive) in assay [2], 97.5% in assay [2] (setting [8]) and 102% in assay [2] (setting [9]). Also, the GFP response, % of DMSO in assay [4] was 95.5% (inactive); in assay [5], 100% (inactive); in assay [5] (setting [6]) it was 97.6%; in assay [5] (setting [7]), 99.3%.

As for `O=C(/C=C/c1ccccc1)Nc1ncn[nH]1`, the GFP response vs DMSO in assay [1] is 97.4% (inactive); in assay [1] (setting [6]), 97.3%; in assay [1] (setting [7]), 96%; in assay [3], 102% (inactive). Besides, the GFP response relative to DMSO in assay [2] was 135% (inactive); in assay [2] (setting [8]), 125%; in assay [2] (setting [9]) it was 137%. Also, the GFP response, % of DMSO in assay [4] was 98% (inactive); in assay [5], 97.8% (inactive); in assay [5] (setting [6]), 100%; in assay [5] (setting [7]), 94.5%.

On to `COc1ccc(-c2nc(NC(=O)c3cc(C(C)(C)C)nn3C)sc2C)cc1`, for which the GFP response vs DMSO in assay [1] is 98.7% (inactive); in assay [1] (setting [6]), 100%; in assay [1] (setting [7]), 99%; in assay [3], 103% (inactive). Moreover, the GFP response relative to DMSO in assay [2] was 98.9% (inactive); in assay [2] (setting [8]), 101%; in assay [2] (setting [9]) it was 99.5%. Besides, the GFP response, % of DMSO is 100% (inactive) in assay [4], 104% (inactive) in assay [5], 103% in assay [5] (setting [6]) and 104% in assay [5] (setting [7]).

Regarding `CN(C(=O)c1cccnc1)c1nc(-c2ccccc2)cs1`, the GFP response vs DMSO in assay [1] is 97.6% (inactive); in assay [1] (setting [6]), 97.3%; in assay [1] (setting [7]) it was 95%; in assay [3], 106% (inactive). For the same molecule, the GFP response relative to DMSO in assay [2] is 102% (inactive); in assay [2] (setting [8]) it was 99%; in assay [2] (setting [9]), 102%. For the same molecule, the GFP response, % of DMSO was 96.1% (inactive) in assay [4], 98.6% (inactive) in assay [5], 99.3% in assay [5] (setting [6]) and 96% in assay [5] (setting [7]).

As for `Cn1c(=O)c(C(=O)NC2CCCCCCC2)c(O)c2ccccc21`, the GFP response vs DMSO in assay [1] was 101% (inactive); in assay [1] (setting [6]), 102%; in assay [1] (setting [7]) it was 103%; in assay [3], 95.7% (inactive). The GFP response relative to DMSO in assay [2] is 93.8% (inactive); in assay [2] (setting [8]) it was 94.1%; in assay [2] (setting [9]), 96.2%. Moreover, the GFP response, % of DMSO was 98.9% (inactive) in assay [4], 107% (inactive) in assay [5], 105% in assay [5] (setting [6]) and 111% in assay [5] (setting [7]).

Take `C/C(=N\NC(=O)c1cc2ccccc2cc1O)c1ccccn1`: the GFP response vs DMSO is 106% (inactive) in assay [1], 103% in assay [1] (setting [6]), 98.1% in assay [1] (setting [7]) and 126% (inactive) in assay [3]. Besides, the values for the GFP response relative to DMSO in assay [2], in assay [2] (setting [8]) and in assay [2] (setting [9]) were 234% (active), 147% and 231%, respectively. Besides, the GFP response, % of DMSO is 109% (inactive) in assay [4], 132% (inactive) in assay [5], 113% in assay [5] (setting [6]) and 120% in assay [5] (setting [7]).

Consider `O=C1C2C3C=CC(CNS(=O)(=O)c4ccccc4)(O3)C2C(=O)N1c1ccc(Cl)cc1` (configuration not stated), for which the GFP response vs DMSO in assay [1] was 102% (inactive); in assay [1] (setting [6]) it was 103%; in assay [1] (setting [7]), 102%; in assay [3], 114% (inactive). The values for the GFP response relative to DMSO in assay [2], in assay [2] (setting [8]) and in assay [2] (setting [9]) were 110% (inactive), 109% and 109%, respectively. The GFP response, % of DMSO in assay [4] was 99.7% (inactive); in assay [5] it was 111% (inactive); in assay [5] (setting [6]), 113%; in assay [5] (setting [7]), 108%.

Consider `CCN(C(=O)c1ccccc1Cl)c1ccccc1`, for which the GFP response vs DMSO was 98.5% (inactive) in assay [1], 99% in assay [1] (setting [6]), 98% in assay [1] (setting [7]) and 99.3% (inactive) in assay [3]. For the same molecule, the results for the GFP response relative to DMSO in assay [2], in assay [2] (setting [8]) and in assay [2] (setting [9]) were 107% (inactive), 104% and 110%, respectively. Also, the GFP response, % of DMSO in assay [4] was 98.8% (inactive); in assay [5], 100% (inactive); in assay [5] (setting [6]), 101%; in assay [5] (setting [7]) it was 100%.

As to `c1ccc(Cn2ncc3ccccc32)cc1`, the GFP response vs DMSO was 100% (inactive) in assay [1], 101% in assay [1] (setting [6]), 101% in assay [1] (setting [7]) and 99.5% (inactive) in assay [3]. Also, the GFP response relative to DMSO in assay [2] was 94.2% (inactive); in assay [2] (setting [8]), 92.2%; in assay [2] (setting [9]), 93.6%. For the same molecule, the GFP response, % of DMSO in assay [4] is 96.2% (inactive); in assay [5], 97.8% (inactive); in assay [5] (setting [6]), 98.3%; in assay [5] (setting [7]), 96.8%.

Turning to `COc1cc(NC(=O)c2cccc([N+](=O)[O-])c2)ccc1NC(=O)c1cc2ccccc2o1`, the GFP response vs DMSO in assay [1] is 98% (inactive); in assay [1] (setting [6]), 99.9%; in assay [1] (setting [7]), 97.8%; in assay [3], 101% (inactive). The GFP response relative to DMSO was 94.9% (inactive) in assay [2], 98.2% in assay [2] (setting [8]) and 95.1% in assay [2] (setting [9]). Also, the GFP response, % of DMSO in assay [4] was 100% (inactive); in assay [5], 107% (inactive); in assay [5] (setting [6]), 105%; in assay [5] (setting [7]) it was 108%.

For `O=C(CSc1ccc(Cl)cc1)Nc1cccc(-c2nc3ccccc3[nH]2)c1`, the GFP response vs DMSO was 97.8% (inactive) in assay [1], 98% in assay [1] (setting [6]), 97.8% in assay [1] (setting [7]) and 99.5% (inactive) in assay [3]. For the same molecule, the GFP response relative to DMSO is 101% (inactive) in assay [2], 97.9% in assay [2] (setting [8]) and 101% in assay [2] (setting [9]). The GFP response, % of DMSO in assay [4] was 98% (inactive); in assay [5], 96.4% (inactive); in assay [5] (setting [6]), 96.4%; in assay [5] (setting [7]), 95.6%.

On to `COC(=O)Nc1c(-c2ccccc2)nc2ccc(C)cn12`, for which the GFP response vs DMSO in assay [1] was 101% (inactive); in assay [1] (setting [6]) it was 98.7%; in assay [1] (setting [7]) it was 102%; in assay [3], 102% (inactive). For the same molecule, the GFP response relative to DMSO in assay [2] was 96.2% (inactive); in assay [2] (setting [8]), 97.2%; in assay [2] (setting [9]) it was 98.3%. In addition, the GFP response, % of DMSO in assay [4] was 103% (inactive); in assay [5], 104% (inactive); in assay [5] (setting [6]), 101%; in assay [5] (setting [7]) it was 107%.

In the case of `O=S(=O)(c1ccc(Cl)cc1)c1snnc1-c1ccccc1`, the GFP response vs DMSO was 93.7% (inactive) in assay [1], 92.2% in assay [1] (setting [6]), 96.6% in assay [1] (setting [7]) and 98.8% (inactive) in assay [3]. The results for the GFP response relative to DMSO in assay [2], in assay [2] (setting [8]) and in assay [2] (setting [9]) were 126% (inactive), 123% and 129%, respectively. For the same molecule, the GFP response, % of DMSO in assay [4] was 102% (inactive); in assay [5] it was 95.9% (inactive); in assay [5] (setting [6]) it was 92.1%; in assay [5] (setting [7]), 96.7%.

As for `CCOC(=O)c1cc2c(=O)n3ccccc3nc2n(CCOC)c1=NC(=O)C(C)(C)C`, the GFP response vs DMSO in assay [1] is 99.4% (inactive); in assay [1] (setting [6]) it was 99.1%; in assay [1] (setting [7]), 97.3%; in assay [3], 99% (inactive). Also, the figures for the GFP response relative to DMSO in assay [2], in assay [2] (setting [8]) and in assay [2] (setting [9]) were 94.4% (inactive), 92.6% and 94.1%, respectively. The GFP response, % of DMSO in assay [4] is 103% (inactive); in assay [5], 94.4% (inactive); in assay [5] (setting [6]), 93.8%; in assay [5] (setting [7]), 93.2%.

Turning to `C/C(=N\NC(=O)c1ccc(Cl)cc1)c1cccc(NC(=O)C(C)C)c1`, the GFP response vs DMSO is 95.8% (inactive) in assay [1], 95.1% in assay [1] (setting [6]), 95.8% in assay [1] (setting [7]) and 96.2% (inactive) in assay [3]. The GFP response relative to DMSO in assay [2] is 99.2% (inactive); in assay [2] (setting [8]), 99.2%; in assay [2] (setting [9]), 97.2%. The GFP response, % of DMSO is 97.2% (inactive) in assay [4], 101% (inactive) in assay [5], 101% in assay [5] (setting [6]) and 101% in assay [5] (setting [7]).

Consider `Cc1ccccc1NC(=O)c1ccccc1O`, for which the GFP response vs DMSO in assay [1] is 94% (inactive); in assay [1] (setting [6]), 92.9%; in assay [1] (setting [7]) it was 94%; in assay [3] it was 101% (inactive). The GFP response relative to DMSO in assay [2] was 106% (inactive); in assay [2] (setting [8]), 101%; in assay [2] (setting [9]) it was 108%. For the same molecule, the GFP response, % of DMSO in assay [4] was 93.8% (inactive); in assay [5], 100% (inactive); in assay [5] (setting [6]) it was 97.4%; in assay [5] (setting [7]), 98.1%.

Turning to `COc1ccc(-c2[nH]ncc2-c2ccc(Cl)cc2)c(O)c1`, the GFP response vs DMSO was 101% (inactive) in assay [1], 97.8% in assay [1] (setting [6]), 99.4% in assay [1] (setting [7]) and 102% (inactive) in assay [3]. Besides, the GFP response relative to DMSO was 103% (inactive) in assay [2], 100% in assay [2] (setting [8]) and 105% in assay [2] (setting [9]). For the same molecule, the GFP response, % of DMSO in assay [4] was 93.7% (inactive); in assay [5], 104% (inactive); in assay [5] (setting [6]), 101%; in assay [5] (setting [7]) it was 105%.

(Values after PubChem BioAssay.)
